The source of these data is ChEMBL document CHEMBL1126584 (J Med Chem, 1993).

In assay [1] the target is T1, D(2) dopamine receptor (Rattus norvegicus, UniProt P61169). The assay can be described thus: Binding affinity against D2 receptor in rat corpus striatum using [3H]sulpiride as the radioligand. Format: tissue-based. Put shortly: (§1)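 Fresh rat striatum homogenised in 50 mM Tris-HCl pH 7.5, pellet resuspended in buffer with 100 mM NaCl to 3.75 mg wet weight/mL. Incubated with 3 nM [3H]sulpiride for 60 min at 25 °C, in triplicate; 10 μM haloperidol defined nonspecific binding. Filtration on polyethyleneimine-treated filters; IC50 from concentration-response curves converted to Ki by Cheng-Prusoff; mean of at least three determinations.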
T1 sequence (P61169 whole entry): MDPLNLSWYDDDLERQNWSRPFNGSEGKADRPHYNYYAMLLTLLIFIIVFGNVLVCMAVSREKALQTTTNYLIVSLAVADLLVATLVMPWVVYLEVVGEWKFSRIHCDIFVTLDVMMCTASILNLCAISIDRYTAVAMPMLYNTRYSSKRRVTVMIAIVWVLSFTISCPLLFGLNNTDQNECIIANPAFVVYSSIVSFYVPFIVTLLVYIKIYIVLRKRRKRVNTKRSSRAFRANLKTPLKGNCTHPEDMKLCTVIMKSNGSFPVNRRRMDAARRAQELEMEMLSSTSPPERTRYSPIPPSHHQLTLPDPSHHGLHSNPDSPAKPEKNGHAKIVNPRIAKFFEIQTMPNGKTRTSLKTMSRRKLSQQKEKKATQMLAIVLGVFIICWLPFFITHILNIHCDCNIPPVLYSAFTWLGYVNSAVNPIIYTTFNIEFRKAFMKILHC

In assay [2] the target is T1, D(2) dopamine receptor. The assay can be described thus: Compound was tested for binding affinity against D2 receptor in rat corpus striatum, using [3H]sulpiride as the radioligand. Format: tissue-based. Put shortly:
as §1

As a reminder, the Ki is the equilibrium dissociation constant of an inhibitor or competing ligand from its target. Read a low Ki as tighter binding. With `c1ccc(-n2c3c(c4ccccc42)C2CCC(C3)N2)cc1` (stereo not drawn), the affinity on D(2) dopamine receptor [1], expressed as Ki, was 10000 nM.
Same read-out and setting: in the case of `CCCN1C2CCC1c1c([nH]c3ccccc13)C2` (stereo not drawn) it was 11200 nM; in that of `CCN1C2CCC1c1c([nH]c3ccccc13)C2` (stereo not drawn), greater than 10000 nM; in that of `CN(CCN1C2CCC1c1c([nH]c3ccccc13)C2)C(=O)Cc1ccc(Cl)c(Cl)c1` (stereo not drawn), 3790 nM.
Still for that read-out and setting: in the case of `c1ccc(CCCCN2C3CCC2c2c([nH]c4ccccc24)C3)cc1` (stereo not drawn) it was 733 nM.
With `c1ccc2c3c([nH]c2c1)CC1CCC3N1` (stereo not drawn), the Ki on D(2) dopamine receptor [2] is greater than 100000 nM.
For the compound `c1coc(CCCCN2C3CCC2c2c([nH]c4ccccc24)C3)c1` (single isomer, unassigned; (-)), at D(2) dopamine receptor [1], the affinity, expressed as Ki, was 3150 nM.
In turn, `O=C(CCCN1C2CCC1c1c([nH]c3ccccc13)C2)c1ccc(F)cc1` (stereo not drawn) had a Ki on D(2) dopamine receptor [1] of 270 nM.
Still for that read-out and setting: in the case of `c1coc(CCCCN2C3CCC2c2c([nH]c4ccccc24)C3)c1` (single isomer, unassigned; (+)) it was 330 nM; in that of `O=C1CC2(CCCC2)CC(=O)N1CCCCN1C2CCC1c1c([nH]c3ccccc13)C2` (stereo not drawn), 3000 nM; in that of `CC/C=C/N1C2CCC1c1c([nH]c3ccccc13)C2` (stereo not drawn), 710 nM.
Regarding `c1ccc2c(c1)CN(CCN1C3CCC1c1c([nH]c4ccccc14)C3)C2` (stereo not drawn), the Ki at D(2) dopamine receptor [1] turned out to be 2000 nM.
As for `c1ccc2c3c([nH]c2c1)CC1CCC3N1CCCCc1nccs1` (stereo not drawn), the Ki on D(2) dopamine receptor [1] is 2230 nM.
On the same count and under the same terms, with `Fc1ccc2[nH]c3c(c2c1)C1CCC(C3)N1Cc1ccccc1` (stereo not drawn) the figure was 2420 nM; with `c1ccc(CCCCN2C3CCC2c2c(n(-c4ccccc4)c4ccccc24)C3)cc1` (stereo not drawn), 1570 nM.
On the same count and under the same terms, with `c1coc(CCCCN2C3CCC2c2c([nH]c4ccccc24)C3)c1` (racemic) the figure was 1270 nM; with `c1csc(CCCCN2C3CCC2c2c([nH]c4ccccc24)C3)c1` (stereo not drawn), 620 nM.
Turning to `c1coc(CCCCN2C3CCC2c2c([nH]c4ccccc24)C3)c1` (stereo in doubt; 40), the affinity at D(2) dopamine receptor [1], expressed as Ki, was 1270 nM.
